According to ChEMBL document CHEMBL3407461 (J Med Chem, 2014):
≈ marks a conversion by molar mass, not a printed value.

What was measured:
[1] = target: T1, Adenosine receptor A1 (Homo sapiens) (UniProt P30542); test: Displacement of [3H]R-PIA from human recombinant A1 adenosine receptor expressed in CHO cells at 10 uM after 60 mins by liquid scintillation counting; format: cell-based
T1 sequence (whole entry): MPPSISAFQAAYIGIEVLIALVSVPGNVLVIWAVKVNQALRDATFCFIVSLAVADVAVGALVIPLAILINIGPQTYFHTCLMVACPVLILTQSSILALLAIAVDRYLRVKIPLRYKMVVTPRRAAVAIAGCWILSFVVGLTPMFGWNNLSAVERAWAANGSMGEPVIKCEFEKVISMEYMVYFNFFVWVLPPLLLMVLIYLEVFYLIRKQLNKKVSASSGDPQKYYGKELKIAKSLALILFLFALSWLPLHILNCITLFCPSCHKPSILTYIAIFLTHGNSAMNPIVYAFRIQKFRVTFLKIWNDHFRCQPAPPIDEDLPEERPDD

[2] = target: Adenosine receptor A2a (Homo sapiens) (UniProt P29274); test: Displacement of [3H]CGS21680 from human recombinant A2A adenosine receptor expressed in HEK293 cells at 10 uM after 60 mins by liquid scintillation counting; format: cell-based
Sequence of Adenosine receptor A2a (Homo sapiens) (P29274 whole entry): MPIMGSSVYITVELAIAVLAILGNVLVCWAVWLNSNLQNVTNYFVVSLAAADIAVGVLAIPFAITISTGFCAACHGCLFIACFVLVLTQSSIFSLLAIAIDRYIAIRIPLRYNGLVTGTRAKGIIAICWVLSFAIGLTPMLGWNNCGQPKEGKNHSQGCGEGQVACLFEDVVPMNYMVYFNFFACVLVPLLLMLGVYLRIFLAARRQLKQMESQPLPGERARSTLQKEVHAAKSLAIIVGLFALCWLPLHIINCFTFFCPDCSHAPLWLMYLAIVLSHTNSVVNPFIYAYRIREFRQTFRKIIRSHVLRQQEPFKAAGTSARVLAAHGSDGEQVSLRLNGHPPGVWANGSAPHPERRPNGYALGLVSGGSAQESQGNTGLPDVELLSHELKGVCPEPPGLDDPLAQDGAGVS

[3] = target: Adenosine receptor A2a (Mus musculus) (UniProt Q60613); test: Displacement of [3H]CGS21680 from mouse A2A adenosine receptor expressed in HEK293 cells at 10 uM after 60 mins by liquid scintillation counting; format: cell-based
Sequence of Adenosine receptor A2a (Mus musculus) (Q60613 whole entry): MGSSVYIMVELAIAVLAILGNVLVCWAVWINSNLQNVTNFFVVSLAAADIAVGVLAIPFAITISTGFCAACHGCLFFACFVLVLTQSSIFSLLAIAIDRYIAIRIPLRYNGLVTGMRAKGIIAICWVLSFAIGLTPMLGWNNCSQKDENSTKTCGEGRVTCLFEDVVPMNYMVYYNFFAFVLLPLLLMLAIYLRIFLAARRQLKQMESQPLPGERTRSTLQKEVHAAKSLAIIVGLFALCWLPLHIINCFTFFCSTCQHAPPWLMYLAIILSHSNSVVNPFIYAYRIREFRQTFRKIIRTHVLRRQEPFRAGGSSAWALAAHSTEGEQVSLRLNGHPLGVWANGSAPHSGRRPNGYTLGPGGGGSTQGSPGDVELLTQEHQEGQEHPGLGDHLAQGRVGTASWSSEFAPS

Mus musculus [4] = test: Antinociceptive activity in chronic constriction injury neutropathic pain CD-1 mouse model assessed as time for peak protection at 3 umol/kg, po; format: functional
Summary of the method: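 Male CD-1 mice (25−30 g), chronic constriction injury of left sciatic nerve (Bennett model) under isoflurane. Dosed by gavage (3 μmol/kg, 0.2 mL) at peak mechano-allodynia on day 7; vehicle 10% DMSO in 0.5% methylcellulose. Paw withdrawal threshold (g) measured on the ipsilateral hind paw from 30 min to 5 h post dose. Expressed as % reversal, mean ± SEM over n animals.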

Mus musculus [5] = test: Antinociceptive activity in chronic constriction injury neutropathic pain CD-1 mouse model assessed as maximum protection on ipsilateral hind paw at 3 umol/kg, po after 30 mins to 5 hrs post dose relative to control; format: functional; conditions: CD-1, po
Mus musculus [6] = test: Antinociceptive activity in chronic constriction injury neutropathic pain CD-1 mouse model at 3 umol/kg, po after 3 hrs post dose relative to control; format: functional
[7] = Aqueous solubility of the compound at pH 7.4 by pION Method; format: physicochemical; conditions: buffer
[8] = Half life of the compound in simulated gastric fluid at pH 1.6; format: ADME; conditions: simulated gi fluid
[9] = Half life of the compound in simulated intestinal fluid at pH 6.5; format: ADME; conditions: simulated gi fluid
Plasma [10] = test: Fraction unbound in human plasma at 10 uM after 5 hrs by LC-MS/MS analysis; format: ADME, cell-free
Plasma [11] = test: Fraction unbound in rat plasma at 10 uM after 5 hrs by LC-MS/MS analysis; format: ADME, cell-free
Plasma [12] = test: Fraction unbound in mouse plasma at 10 uM after 5 hrs by LC-MS/MS analysis; format: ADME, cell-free
Cytochrome P450 1A2 = target: T2, Cytochrome P450 1A2 (Homo sapiens, UniProt P05177); test: Inhibition of CYP1A2 in human microsomes preincubated for 5 mins before substrate addition measured after 10 mins by LC/MS/MS analysis; format: ADME
T2 sequence (P05177 whole entry): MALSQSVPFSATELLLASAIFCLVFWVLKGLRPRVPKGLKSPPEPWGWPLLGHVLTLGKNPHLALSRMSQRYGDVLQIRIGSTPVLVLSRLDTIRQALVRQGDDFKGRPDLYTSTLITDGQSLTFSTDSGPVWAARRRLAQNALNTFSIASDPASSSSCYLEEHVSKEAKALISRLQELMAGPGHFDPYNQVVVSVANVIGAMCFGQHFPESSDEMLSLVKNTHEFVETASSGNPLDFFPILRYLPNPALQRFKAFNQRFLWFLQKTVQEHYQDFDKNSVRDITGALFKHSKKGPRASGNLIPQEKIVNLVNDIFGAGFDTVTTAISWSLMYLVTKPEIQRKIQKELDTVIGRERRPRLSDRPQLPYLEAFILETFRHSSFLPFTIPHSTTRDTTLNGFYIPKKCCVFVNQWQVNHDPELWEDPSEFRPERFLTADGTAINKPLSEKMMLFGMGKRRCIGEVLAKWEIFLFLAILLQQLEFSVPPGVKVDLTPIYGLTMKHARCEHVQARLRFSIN

Cytochrome P450 2C9 = Cytochrome P450 2C9 (Homo sapiens, UniProt P11712); test: Inhibition of CYP2C9 in human microsomes preincubated for 5 mins before substrate addition measured after 10 mins by LC/MS/MS analysis; format: ADME
Sequence of Cytochrome P450 2C9 (P11712 whole entry): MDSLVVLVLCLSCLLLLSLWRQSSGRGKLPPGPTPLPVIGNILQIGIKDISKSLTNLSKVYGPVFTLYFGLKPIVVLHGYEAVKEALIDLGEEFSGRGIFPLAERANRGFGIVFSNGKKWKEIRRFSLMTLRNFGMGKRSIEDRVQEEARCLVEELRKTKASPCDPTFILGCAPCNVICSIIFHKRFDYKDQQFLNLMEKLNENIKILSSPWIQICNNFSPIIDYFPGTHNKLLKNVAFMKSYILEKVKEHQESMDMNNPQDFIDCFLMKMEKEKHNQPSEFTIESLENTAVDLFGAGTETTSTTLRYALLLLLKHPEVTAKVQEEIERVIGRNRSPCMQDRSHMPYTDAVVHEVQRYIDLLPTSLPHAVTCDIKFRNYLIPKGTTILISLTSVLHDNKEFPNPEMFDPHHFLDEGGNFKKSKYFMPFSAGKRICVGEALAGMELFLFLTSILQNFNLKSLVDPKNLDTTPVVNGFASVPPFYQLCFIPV

Cytochrome P450 2C19 = Cytochrome P450 2C19 (Homo sapiens, UniProt P33261); test: Inhibition of CYP2C19 in human microsomes preincubated for 5 mins before substrate addition measured after 10 mins by LC/MS/MS analysis; format: ADME
Sequence of Cytochrome P450 2C19 (P33261 whole entry): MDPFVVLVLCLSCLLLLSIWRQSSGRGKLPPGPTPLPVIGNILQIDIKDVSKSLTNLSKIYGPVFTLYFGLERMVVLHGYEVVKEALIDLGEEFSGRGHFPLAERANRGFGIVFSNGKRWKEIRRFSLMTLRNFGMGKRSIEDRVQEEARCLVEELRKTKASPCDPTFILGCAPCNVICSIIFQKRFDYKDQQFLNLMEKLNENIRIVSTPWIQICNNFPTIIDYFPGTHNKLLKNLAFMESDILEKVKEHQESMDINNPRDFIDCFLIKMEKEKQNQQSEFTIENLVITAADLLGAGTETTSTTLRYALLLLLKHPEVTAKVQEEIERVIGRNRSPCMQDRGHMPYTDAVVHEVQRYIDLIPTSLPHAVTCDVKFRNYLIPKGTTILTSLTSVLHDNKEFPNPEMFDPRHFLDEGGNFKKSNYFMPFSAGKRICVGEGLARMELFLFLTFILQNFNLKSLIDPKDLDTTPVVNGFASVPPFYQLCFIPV

Cytochrome P450 2D6 = Cytochrome P450 2D6 (Homo sapiens, UniProt P10635); test: Inhibition of CYP2D6 in human microsomes preincubated for 5 mins before substrate addition measured after 10 mins by LC/MS/MS analysis; format: ADME
Sequence of Cytochrome P450 2D6 (P10635 whole entry): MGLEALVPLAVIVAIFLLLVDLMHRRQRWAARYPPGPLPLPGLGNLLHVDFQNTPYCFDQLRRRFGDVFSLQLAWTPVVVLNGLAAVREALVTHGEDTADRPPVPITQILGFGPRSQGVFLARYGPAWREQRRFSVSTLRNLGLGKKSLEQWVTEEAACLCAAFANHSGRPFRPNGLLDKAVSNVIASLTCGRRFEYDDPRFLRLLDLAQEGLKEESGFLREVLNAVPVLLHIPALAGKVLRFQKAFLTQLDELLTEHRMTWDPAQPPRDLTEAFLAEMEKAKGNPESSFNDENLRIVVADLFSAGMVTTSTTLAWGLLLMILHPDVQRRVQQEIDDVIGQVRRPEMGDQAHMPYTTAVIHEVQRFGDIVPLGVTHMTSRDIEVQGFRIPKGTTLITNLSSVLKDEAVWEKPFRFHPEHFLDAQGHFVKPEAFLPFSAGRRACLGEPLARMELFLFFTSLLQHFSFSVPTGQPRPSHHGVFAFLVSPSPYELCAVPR

Cytochrome P450 3A4 = Cytochrome P450 3A4 (Homo sapiens, UniProt P08684); test: Inhibition of CYP3A4 in human microsomes preincubated for 5 mins before substrate addition measured after 10 mins by LC/MS/MS analysis; format: ADME
Sequence of Cytochrome P450 3A4 (P08684 whole entry): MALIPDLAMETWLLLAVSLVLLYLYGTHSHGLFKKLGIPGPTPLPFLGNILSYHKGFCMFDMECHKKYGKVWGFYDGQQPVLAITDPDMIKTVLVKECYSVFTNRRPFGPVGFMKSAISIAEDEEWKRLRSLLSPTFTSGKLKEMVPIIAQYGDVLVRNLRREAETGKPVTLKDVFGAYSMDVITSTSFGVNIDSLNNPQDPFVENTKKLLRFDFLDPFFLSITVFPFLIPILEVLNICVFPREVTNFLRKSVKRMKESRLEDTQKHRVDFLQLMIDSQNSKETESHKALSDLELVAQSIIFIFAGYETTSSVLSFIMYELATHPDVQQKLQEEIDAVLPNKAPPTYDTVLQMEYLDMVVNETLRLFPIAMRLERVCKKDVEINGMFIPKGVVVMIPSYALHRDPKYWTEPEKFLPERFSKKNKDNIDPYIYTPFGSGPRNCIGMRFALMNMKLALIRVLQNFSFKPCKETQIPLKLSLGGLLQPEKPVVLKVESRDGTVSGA

CYP1A2 = CYP1A2 (Homo sapiens, UniProt P05177); test: Inhibition of CYP1A2 in human microsomes preincubated at 10 uM for 5 mins before substrate addition measured after 10 mins by LC/MS/MS analysis; format: ADME
CYP2C9 = CYP2C9 (Homo sapiens, UniProt P11712); test: Inhibition of CYP2C9 in human microsomes preincubated at 10 uM for 5 mins before substrate addition measured after 10 mins by LC/MS/MS analysis; format: ADME
Sequence of CYP2C9 (P11712 whole entry): as the sequence (P11712 whole entry) above

CYP2C19 = CYP2C19 (Homo sapiens, UniProt P33261); test: Inhibition of CYP2C19 in human microsomes preincubated at 10 uM for 5 mins before substrate addition measured after 10 mins by LC/MS/MS analysis; format: ADME
Sequence of CYP2C19 (P33261 whole entry): as the sequence (P33261 whole entry) above

CYP2D6 = CYP2D6 (Homo sapiens, UniProt P10635); test: Inhibition of CYP2D6 in human microsomes preincubated at 10 uM for 5 mins before substrate addition measured after 10 mins by LC/MS/MS analysis; format: ADME
Sequence of CYP2D6 (P10635 whole entry): as the sequence (P10635 whole entry) above

CYP3A4 = CYP3A4 (Homo sapiens, UniProt P08684); test: Inhibition of CYP3A4 in human microsomes preincubated at 10 uM for 5 mins before substrate addition measured after 10 mins by LC/MS/MS analysis; format: ADME
Sequence of CYP3A4 (P08684 whole entry): as the sequence (P08684 whole entry) above

Liver microsome [13] = test: Half life in rat liver microsomes at 100 uM by LC-MS/MS analysis; format: ADME
Liver microsome [14] = test: Half life in human liver microsomes at 100 uM by LC-MS/MS analysis; format: ADME
Liver = test: Half life in mouse liver microsomes at 100 uM by LC-MS/MS analysis; format: ADME
Liver microsome [15] = test: Intrinsic clearance in human liver microsomes assessed per mg protein at 100 uM by LC-MS/MS analysis; format: ADME

In the case of `CNC(=O)[C@@]12C[C@@H]1[C@@H](n1cnc3c(NC)nc(C#Cc4ccc(Br)s4)nc31)[C@H](O)[C@@H]2O`, the inhibition [1] is reported as 18%, the inhibition [2] is reported as 19% and the inhibition [3] is reported as 10%. The Time (Mus musculus [4]) was 1 h, the Emax at 3 µmol/kg (Mus musculus [5]) was 100% and the Activity (Mus musculus [6]) was 48.7%. The solubility [7] was 15.6 µg/mL (≈ 31 µM), the t1/2 [8] was greater than 8 h and the t1/2 [9] was greater than 8 h. The Fu (Plasma [10]) was 2.67%, the Fu (Plasma [11]) was 4.04% and the Fu (Plasma [12]) was 2.75%. The IC50 (Cytochrome P450 1A2) was greater than 7 µM, the IC50 (Cytochrome P450 2C9) was greater than 7 µM and the IC50 (Cytochrome P450 2C19) was greater than 7 µM. The IC50 (Cytochrome P450 2D6) was 7.4 µM, the IC50 (Cytochrome P450 3A4) was greater than 7 µM and the inhibition at 10 min, 10 µM (CYP1A2) was 15%. The inhibition at 10 min, 10 µM (CYP2C9) was 24.2%, the inhibition at 10 min, 10 µM (CYP2C19) was 34% and the inhibition at 10 min, 10 µM (CYP2D6) was 57.5%. For the same compound, the inhibition at 10 min, 10 µM (CYP3A4) was 3.1%, the t1/2 (Liver microsome [13]) was 1.52 h and the t1/2 (Liver microsome [14]) was 3.42 h. The t1/2 (Liver) was 1.6 h and the CLH (Liver microsome [15]) was 3.38 µL/min.
